Experimental data: paper PMC7078523 (Saudi Pharmaceutical Journal : SPJ, 2020)
Converted amounts (≈) assume the structure as drawn.

What was measured:
[1] = cited from earlier work
[2] = Phase solubility study of GRI with β-CD, NS2 and NS3; type: physicochemical; settings: distilled water
In-vitro release study = type: physicochemical
In-vivo bioavailability = experiment: In-vivo bioavailability; set-up: species or system rats; settings: male, albino, rat, plasma, po, 15 mg/kg
Outline: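 Fasted male albino rats (300±25 g), 7 per group, single oral 15 mg/kg as 1 ml aqueous suspension by feeding tube with 10 ml water. Orbital sinus blood into heparin at 0–48 h; plasma stored at -80 °C. Acetonitrile protein precipitation, propranolol internal standard, LC-MS/MS over 10–6000 ng/mL. Non-compartmental parameters per rat; AUC0-48 by log-linear trapezoidal rule, kel from terminal slope, t1/2 = 0.693/kel.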

Row | Compound | Aqueous solubility ([1]; physiological pH, ref Swaminathan et al., 2007) | solubility [2] | Biopharmaceutics Classification System (BCS) class ([1]; ref Amidon et al., 1995) | log P (octanol/water) ([1]; ref Arida et al., 2007) | GRI cumulative percent released/dissolved after 2 hrs (In-vitro release study; 0.1 N HCl (pH 1.2), 37 °C, 50 rpm) | GRI cumulative percent released/dissolved after 7 h (In-vitro release study; 2 h 0.1 N HCl then 5 hrs phosphate buffer pH 7.4) | Dissolution efficiency (%D.E.) (In-vitro release study; after 7 hrs) | Best fitted release kinetics model (In-vitro release study; highest correlation coefficient (R^2)) | AUC(0-t) (In-vivo bioavailability) | Cmax (In-vivo bioavailability) | Tmax (In-vivo bioavailability) | half-life (In-vivo bioavailability) | k el (In-vivo bioavailability)
1 | CCC(C)n1ncn(-c2ccc(N3CCN(c4ccc(OCC5COC(Cn6cncn6)(c6ccc(Cl)cc6Cl)O5)cc4)CC3)cc2)c1=O (stereo not shown) [itraconazole] | about 1 ng mL^−1 | – | – | – | – | – | – | – | – | – | – | – | –
2 | COC1=CC(=O)C[C@@H](C)[C@]12Oc1c(Cl)c(OC)cc(OC)c1C2=O [GRI, Griseofulvin] | – | ~35 µM (≈ 12.3 µg/mL) | class II | 2.15 | 21.81 ± 0.07% | 27.43 ± 0.32% | 23.87% | Higuchi release kinetics model | 22500 ng·h/mL | 1810 ng/mL | 2 h | 20 h | 1.03e-05 s⁻¹
